pIC50: −log10 of the molar value. In brackets after ≈: the same amount, converted by molar mass.
How the values were obtained:
[1] = target: Histone-lysine N-methyltransferase EZH2 (Homo sapiens, UniProt Q15910); assay: Inhibition of human wild type EZH2 using histone H3 as substrate after 1 hr in presence of 3H-SAM by filter paper detection analysis
How it was run: (§1)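 Each HMT complex was incubated with 3H-SAM (tritiated S-adenosyl-L-methionine) and histone H3 as substrate. An IC50 curve was generated for each compound.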

[2] = target: Histone-lysine N-methyltransferase EZH2 (Homo sapiens, UniProt Q15910, Y641F); assay: Inhibition of human EZH2 Y641F mutant using histone H3 as substrate after 1 hr in presence of 3H-SAM by filter paper detection analysis; how it was run: as §1
Histone-lysine N-methyltransferase EZH2 (Homo sapiens, UniProt Q15910, Y641F), sequence (Q15910 whole entry Y641F): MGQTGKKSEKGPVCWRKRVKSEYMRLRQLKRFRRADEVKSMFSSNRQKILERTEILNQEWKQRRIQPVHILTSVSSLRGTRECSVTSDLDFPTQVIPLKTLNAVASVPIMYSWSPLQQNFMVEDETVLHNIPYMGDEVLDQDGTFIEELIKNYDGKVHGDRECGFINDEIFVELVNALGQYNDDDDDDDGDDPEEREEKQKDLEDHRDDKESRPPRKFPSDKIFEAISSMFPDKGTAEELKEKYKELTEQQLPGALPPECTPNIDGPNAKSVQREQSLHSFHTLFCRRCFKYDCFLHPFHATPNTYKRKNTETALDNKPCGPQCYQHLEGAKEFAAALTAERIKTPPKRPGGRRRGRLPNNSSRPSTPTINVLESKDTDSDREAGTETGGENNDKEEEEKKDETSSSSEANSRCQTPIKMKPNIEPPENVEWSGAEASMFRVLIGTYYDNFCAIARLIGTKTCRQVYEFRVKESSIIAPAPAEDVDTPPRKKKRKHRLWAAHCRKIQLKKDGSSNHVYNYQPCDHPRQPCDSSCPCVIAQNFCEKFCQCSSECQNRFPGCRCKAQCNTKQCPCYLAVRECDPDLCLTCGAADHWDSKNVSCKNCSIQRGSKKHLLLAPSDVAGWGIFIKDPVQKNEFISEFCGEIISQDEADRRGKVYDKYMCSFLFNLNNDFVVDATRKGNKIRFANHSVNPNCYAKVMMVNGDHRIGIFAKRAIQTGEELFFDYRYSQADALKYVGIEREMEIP

[3] = target: T1, Histone-lysine N-methyltransferase EZH1 (Homo sapiens, UniProt Q92800); assay: Inhibition of human EZH1 complex using histone H3 as substrate after 1 hr in presence of 3H-SAM by filter paper detection analysis; how it was run: as §1
T1 sequence (Q92800 whole entry): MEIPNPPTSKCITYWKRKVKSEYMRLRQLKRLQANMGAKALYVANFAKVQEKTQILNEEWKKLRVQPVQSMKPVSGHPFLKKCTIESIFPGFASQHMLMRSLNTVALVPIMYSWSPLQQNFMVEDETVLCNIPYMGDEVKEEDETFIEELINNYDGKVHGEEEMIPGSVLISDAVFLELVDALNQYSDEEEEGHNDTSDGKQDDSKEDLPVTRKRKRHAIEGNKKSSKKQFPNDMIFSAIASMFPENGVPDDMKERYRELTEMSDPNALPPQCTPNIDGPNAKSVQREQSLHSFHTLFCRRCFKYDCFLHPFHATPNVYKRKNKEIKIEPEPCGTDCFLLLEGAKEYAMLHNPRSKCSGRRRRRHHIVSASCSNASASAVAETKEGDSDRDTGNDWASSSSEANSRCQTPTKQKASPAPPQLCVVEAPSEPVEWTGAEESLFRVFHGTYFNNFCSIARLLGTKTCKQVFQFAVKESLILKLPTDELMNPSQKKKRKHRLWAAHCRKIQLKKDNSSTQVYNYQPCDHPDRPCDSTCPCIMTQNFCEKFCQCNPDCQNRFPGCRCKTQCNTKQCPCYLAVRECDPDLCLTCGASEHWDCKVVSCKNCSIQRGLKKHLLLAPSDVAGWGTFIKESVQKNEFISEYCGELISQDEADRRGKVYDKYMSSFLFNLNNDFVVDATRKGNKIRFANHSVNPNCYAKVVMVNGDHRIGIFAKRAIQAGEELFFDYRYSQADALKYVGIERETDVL

[4] = Kinetic solubility of compound in PBS buffer at pH 7.4 after 1 hr by micro-plate nephelometric analysis; assay type: physicochemical; conditions: read-out: Kinetic_solubility
[5] = Oxidative metabolic stability in mouse liver microsomes assessed as amount of parent compound remaining at 1 uM after 30 mins by LC-MS/MS; assay type: ADME; conditions: read-out: Stability
[6] = Oxidative metabolic stability in human liver microsomes assessed as amount of parent compound remaining at 1 uM after 30 mins by LC-MS/MS; assay type: ADME; conditions: read-out: Stability

Histone-lysine N-methyltransferase EZH2 (Homo sapiens, UniProt Q15910), sequence (Q15910 whole entry): as the sequence (Q15910 whole entry Y641F) above, with F641Y counted along it

Row | SMILES | pIC50 [1] | pIC50 [2] | pIC50 [3] | also measured
1 | Cc1cc(C)c(CNC(=O)c2cc(C#N)cc3c2CCN3C2CCCC2)c(=O)[nH]1 | 6.24 |  |  | 
2 | Cc1cc(C)c(CNC(=O)c2cc(-c3ccc(CN4CCOCC4)cc3)cc3c2CCN3C2CCOCC2)c(=O)[nH]1 | 6.63 |  |  | 
3 | Cc1cc(C)c(CNC(=O)c2cc(C#N)cc3c2C(C)CN3C(C)C)c(=O)[nH]1 (stereo in doubt; 27e2) | < 4.00 |  |  | 
4 | Cc1cc(C)c(CNC(=O)c2cc(C#N)cc3c2C(C)CN3C2CCCC2)c(=O)[nH]1 (stereo in doubt; 28e2) | < 4.00 |  |  | 
5 | Cc1cc(C)c(CNC(=O)c2cc(-c3ccc(CN4CCOCC4)cc3)cc3c2C(C)CN3C(C)C)c(=O)[nH]1 (stereo in doubt; 30e2) | 5.38 |  |  | 
6 | Cc1cc(C)c(CNC(=O)c2cc(-c3ccc(CN4CCOCC4)cc3)cc3c2C(C)CN3C2CCCC2)c(=O)[nH]1 (stereo in doubt; 33e2) | 6.35 |  |  | 
7 | Cc1cc(C)c(CNC(=O)c2cc(-c3ccc(CN4CCOCC4)cc3)cc3c2C(C)CN3C2CCOCC2)c(=O)[nH]1 (stereo in doubt; 34e1) | 7.54 | 6.01 | 5.48 | solubility kinetic at 1 h [4]: 75 µM (≈ 42.8 µg/mL); remaining at 0.5 h, 1 µM [5]: 58%; remaining at 0.5 h, 1 µM [6]: 62%
8 | Cc1cc(C)c(CNC(=O)c2cc(-c3cnc(N4CCNCC4)c4ccccc34)cc3c2C(C)CN3C2CCOCC2)c(=O)[nH]1 (stereo in doubt; 36e1) | 7.77 | 6.52 | 5.81 | 
9 | Cc1cc(C)c(CNC(=O)c2cc(-c3ccc(N4CCNCC4)nc3)cc3c2C(C)CN3C(C)C)c(=O)[nH]1 (stereo in doubt; 39e1) | 7.77 | 6.21 | 5.73 | 
10 | Cc1cc(C)c(CNC(=O)c2cc(-c3ccc(N4CCNCC4)nc3)cc3c2C(C)CN3C2CCCC2)c(=O)[nH]1 (stereo in doubt; 40e1) | 7.68 | 6.30 | 5.87 | 
11 | Cc1cc(C)c(CNC(=O)c2cc(-c3ccc(N4CCNCC4)nc3)cc3c2C(C)CN3C2CCOCC2)c(=O)[nH]1 (stereo in doubt; 41e1) | 7.96 | 6.24 | 5.70 | solubility kinetic at 1 h [4]: 75 µM (≈ 41.8 µg/mL); remaining at 0.5 h, 1 µM [5]: 95%; remaining at 0.5 h, 1 µM [6]: 83%
12 | Cc1cc(C)c(CNC(=O)c2cc(-c3ccc(N4CCNCC4)nc3)cc3c2C(C)CN3C2CCOCC2)c(=O)[nH]1 (stereo in doubt; 41e2) | 5.67 |  |  | 
13 | Cc1cc(C)c(CNC(=O)c2cc(-c3cnc(N4CCNCC4)nc3)cc3c2C(C)CN3C2CCOCC2)c(=O)[nH]1 (stereo in doubt; 45e1) | 7.01 |  |  | 
14 | Cc1cc(C)c(CNC(=O)c2cc(-c3cnc(N4CCNCC4)nc3)cc3c2C(C)CN3C2CCOCC2)c(=O)[nH]1 (stereo in doubt; 45e2) | 5.67 |  |  | 
15 | CCN(c1cc(-c2ccc(CN3CCOCC3)cc2)cc(C(=O)NCc2c(C)cc(C)[nH]c2=O)c1C)C1CCOCC1 [TAZEMETOSTAT] |  |  |  | solubility kinetic at 1 h [4]: 28 µM (≈ 16 µg/mL); remaining at 0.5 h, 1 µM [5]: 39%; remaining at 0.5 h, 1 µM [6]: 25%

Now from value to compound, other results behind:

Row | pIC50 [1] | pIC50 [2] | pIC50 [3] | SMILES | also measured
16 | 4.80 |  |  | Cc1cc(C)c(CNC(=O)c2cc(C#N)cc3c2CCN3C2CCOCC2)c(=O)[nH]1 | 
17 | 4.58 |  |  | Cc1cc(C)c(CNC(=O)c2cc(C#N)cc3c2CCN3C(C)C)c(=O)[nH]1 | 
18 | 7.06 | 6.32 | 5.11 | Cc1cc(C)c(CNC(=O)c2cc(C#N)cc3c2C(C)CN3C(C)C)c(=O)[nH]1 (stereo in doubt; 27e1) | 
19 | 7.57 | 6.73 | 5.35 | Cc1cc(C)c(CNC(=O)c2cc(C#N)cc3c2C(C)CN3C2CCCC2)c(=O)[nH]1 (stereo in doubt; 28e1) | 
20 | 7.33 | 6.29 | 5.57 | Cc1cc(C)c(CNC(=O)c2cc(-c3ccc(CN4CCOCC4)cc3)cc3c2C(C)CN3C(C)C)c(=O)[nH]1 (stereo in doubt; 30e1) | 
21 | 6.43 |  |  | Cc1cc(C)c(CNC(=O)c2cc(-c3ccc(CN4CCOCC4)cc3)cc3c2C(C)CN3CC2CC2)c(=O)[nH]1 (stereo in doubt; 31e1) | 
22 | 4.82 |  |  | Cc1cc(C)c(CNC(=O)c2cc(-c3ccc(CN4CCOCC4)cc3)cc3c2C(C)CN3CC2CC2)c(=O)[nH]1 (stereo in doubt; 31e2) | 
23 | 7.62 | 6.04 | 5.58 | Cc1cc(C)c(CNC(=O)c2cc(-c3ccc(CN4CCOCC4)cc3)cc3c2C(C)CN3C2CCCC2)c(=O)[nH]1 (stereo in doubt; 33e1) | 
24 | 5.16 |  |  | Cc1cc(C)c(CNC(=O)c2cc(-c3ccc(CN4CCOCC4)cc3)cc3c2C(C)CN3C2CCOCC2)c(=O)[nH]1 (stereo in doubt; 34e2) | 
25 | 6.27 |  |  | Cc1cc(C)c(CNC(=O)c2cc(-c3cnc(N4CCNCC4)c4ccccc34)cc3c2C(C)CN3C2CCOCC2)c(=O)[nH]1 (stereo in doubt; 36e2) | 
26 | 5.97 |  |  | Cc1cc(C)c(CNC(=O)c2cc(-c3ccc(N4CCNCC4)nc3)cc3c2C(C)CN3C(C)C)c(=O)[nH]1 (stereo in doubt; 39e2) | 
27 | 6.42 |  |  | Cc1cc(C)c(CNC(=O)c2cc(-c3ccc(N4CCNCC4)nc3)cc3c2C(C)CN3C2CCCC2)c(=O)[nH]1 (stereo in doubt; 40e2) | 

Source: ChEMBL document CHEMBL3870349, “Novel 3-methylindoline inhibitors of EZH2: Design, synthesis and SAR” (Bioorg Med Chem Lett, 2017)
